Experimental data taken from ChEMBL document CHEMBL1146365, “Synthesis and biological evaluation of new N-(2-hydroxy-4(or 5)-nitro/aminophenyl)benzamides and phenylacetamides as antimicrobial agents” (2007).
≈ marks a conversion by molar mass, not a printed value.

Tests used:
[1] = system: Escherichia coli; assay: Antibacterial activity against Escherichia coli isolate assessed after 24 hrs by serial dilution method; assay type: functional
Procedure, shortened: (§1)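 Strains were subcultured twice on MHA at 37 °C overnight. Inoculum was diluted from McFarland 0.5 to 10^5 cfu/ml, giving 10^4 cfu/ml in wells. Solvent, medium and organism-only controls were included. Incubated 37 °C, humid chamber, 24 h, in triplicate. MIC = lowest concentration with no macroscopic growth.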

[2] = system: Klebsiella pneumoniae; assay: Antibacterial activity against Klebsiella pneumoniae isolate assessed after 24 hrs by serial dilution method; assay type: functional; procedure, shortened: as §1
[3] = system: Bacillus subtilis; assay: Antibacterial activity against drug-resistant Bacillus subtilis assessed after 24 hrs by serial dilution method
[4] = system: Staphylococcus aureus; assay: Antibacterial activity against drug-resistant Staphylococcus aureus assessed after 24 hrs by serial dilution method
[5] = system: Staphylococcus aureus; assay: Antibacterial activity against Staphylococcus aureus ATCC 25923 assessed after 24 hrs by serial dilution method; assay type: functional; procedure, shortened: as §1
[6] = system: Klebsiella pneumoniae; assay: Antibacterial activity against Klebsiella pneumoniae RSHM 574 assessed after 24 hrs by serial dilution method
[7] = system: Escherichia coli; assay: Antibacterial activity against Escherichia coli ATCC 25922 assessed after 24 hrs by serial dilution method
[8] = system: Bacillus subtilis; assay: Antibacterial activity against Bacillus subtilis ATCC 6633 assessed after 24 hrs by serial dilution method; assay type: functional; procedure, shortened: as §1
[9] = system: Pseudomonas aeruginosa; assay: Antibacterial activity against Pseudomonas aeruginosa isolate assessed after 24 hrs by serial dilution method; assay type: functional; procedure, shortened: as §1
[10] = system: Candida albicans; assay: Antifungal activity against Candida albicans ATCC 10231 assessed after 48 hrs by serial dilution method; assay type: functional; conditions: ATCC 10231, 48 h
Procedure, shortened: (§2)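 Broth microdilution per CLSI M27-A in RPMI-1640 with L-glutamine, MOPS-buffered pH 7, with 2-fold compound dilutions. Yeasts were subcultured twice on SDA at 35 °C for 24–48 h. Inoculum was diluted from McFarland 0.5 to 10^4 cfu/ml, giving 10^3 cfu/ml in wells. Incubated 35 °C, humid chamber, 48 h, in triplicate. MIC = lowest concentration with no macroscopic growth.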

[11] = system: Pseudomonas aeruginosa; assay: Antibacterial activity against Pseudomonas aeruginosa ATCC […] assessed after 24 hrs by serial dilution method
[12] = system: Candida albicans; assay: Antifungal activity against Candida albicans isolate assessed after 48 hrs by serial dilution method; assay type: functional; procedure, shortened: as §2
[13] = system: Escherichia coli; assay: Antibacterial activity against Escherichia coli ATCC assessed after 24 hrs by serial dilution method

Molecule: GENTAMICIN SULFATE
- MIC [1]: 0.97 µg/mL
- MIC [2]: 1020 µg/mL
- MIC [3]: 2050 µg/mL
- MIC [4]: 1020 µg/mL
- MIC [5]: > 4100 µg/mL
- MIC [6]: > 4100 µg/mL
- MIC [7]: 1020 µg/mL
- MIC [8]: 512 µg/mL
- MIC [9]: 1020 µg/mL

Molecule: Nc1ccc(NC(=O)c2ccc(Br)cc2)c(O)c1
- MIC [10]: 250 µg/mL (≈ 814 µM)
- MIC [1]: 250 µg/mL (≈ 814 µM)
- MIC [2]: 250 µg/mL (≈ 814 µM)
- MIC [3]: 31.2 µg/mL (≈ 102 µM)
- MIC [4]: 7.8 µg/mL (≈ 25.4 µM)
- MIC [11]: 250 µg/mL (≈ 814 µM)
- MIC ([5]; ATCC 25923, 24 h): 125 µg/mL (≈ 407 µM)
- MIC [6]: 250 µg/mL (≈ 814 µM)
- MIC ([8]; ATCC 6633, 24 h): 62.5 µg/mL (≈ 203 µM)
- MIC [12]: 125 µg/mL (≈ 407 µM)
- MIC [13]: 125 µg/mL (≈ 407 µM)
- MIC [9]: 250 µg/mL (≈ 814 µM)

Molecule: CCc1ccc(C(=O)Nc2ccc(N)cc2O)cc1
- MIC [10]: 125 µg/mL (≈ 488 µM)
- MIC [1]: 250 µg/mL (≈ 975 µM)
- MIC [2]: 250 µg/mL (≈ 975 µM)
- MIC [3]: 31.2 µg/mL (≈ 122 µM)
- MIC [4]: 7.8 µg/mL (≈ 30.4 µM)
- MIC [11]: 250 µg/mL (≈ 975 µM)
- MIC ([5]; ATCC 25923, 24 h): 125 µg/mL (≈ 488 µM)
- MIC [6]: 125 µg/mL (≈ 488 µM)
- MIC ([8]; ATCC 6633, 24 h): 250 µg/mL (≈ 975 µM)
- MIC [12]: 125 µg/mL (≈ 488 µM)
- MIC [13]: 125 µg/mL (≈ 488 µM)
- MIC [9]: 250 µg/mL (≈ 975 µM)

Molecule: O=C(Nc1ccc([N+](=O)[O-])cc1O)c1ccc(F)cc1
- MIC [10]: 250 µg/mL (≈ 905 µM)
- MIC [1]: 250 µg/mL (≈ 905 µM)
- MIC [2]: 250 µg/mL (≈ 905 µM)
- MIC [3]: 15.6 µg/mL (≈ 56.5 µM)
- MIC [4]: 15.6 µg/mL (≈ 56.5 µM)
- MIC [11]: 125 µg/mL (≈ 453 µM)
- MIC ([5]; ATCC 25923, 24 h): 7.8 µg/mL (≈ 28.2 µM)
- MIC [6]: 125 µg/mL (≈ 453 µM)
- MIC ([8]; ATCC 6633, 24 h): 3.9 µg/mL (≈ 14.1 µM)
- MIC [12]: 250 µg/mL (≈ 905 µM)
- MIC [13]: 125 µg/mL (≈ 453 µM)
- MIC [9]: 250 µg/mL (≈ 905 µM)

Molecule: O=C(Cc1ccc(Br)cc1)Nc1ccc([N+](=O)[O-])cc1O
- MIC [10]: 250 µg/mL (≈ 712 µM)
- MIC [1]: 250 µg/mL (≈ 712 µM)
- MIC [2]: 125 µg/mL (≈ 356 µM)
- MIC [3]: 125 µg/mL (≈ 356 µM)
- MIC [4]: 125 µg/mL (≈ 356 µM)
- MIC [11]: 250 µg/mL (≈ 712 µM)
- MIC ([5]; ATCC 25923, 24 h): 250 µg/mL (≈ 712 µM)
- MIC [6]: 250 µg/mL (≈ 712 µM)
- MIC ([8]; ATCC 6633, 24 h): 31.2 µg/mL (≈ 89 µM)
- MIC [12]: 250 µg/mL (≈ 712 µM)
- MIC [13]: 125 µg/mL (≈ 356 µM)
- MIC [9]: 250 µg/mL (≈ 712 µM)

Molecule: O=C(Nc1ccc([N+](=O)[O-])cc1O)c1ccccc1
- MIC [10]: 62.5 µg/mL (≈ 242 µM)
- MIC [1]: 250 µg/mL (≈ 968 µM)
- MIC [2]: 250 µg/mL (≈ 968 µM)
- MIC [3]: 31.2 µg/mL (≈ 121 µM)
- MIC [4]: 125 µg/mL (≈ 484 µM)
- MIC [11]: 125 µg/mL (≈ 484 µM)
- MIC ([5]; ATCC 25923, 24 h): 62.5 µg/mL (≈ 242 µM)
- MIC [6]: 125 µg/mL (≈ 484 µM)
- MIC ([8]; ATCC 6633, 24 h): 31.2 µg/mL (≈ 121 µM)
- MIC [12]: 125 µg/mL (≈ 484 µM)
- MIC [13]: 125 µg/mL (≈ 484 µM)
- MIC [9]: 250 µg/mL (≈ 968 µM)

Molecule: Nc1ccc(NC(=O)Cc2ccc(Cl)cc2)c(O)c1
- MIC [10]: 125 µg/mL (≈ 452 µM)
- MIC [1]: 125 µg/mL (≈ 452 µM)
- MIC [2]: 250 µg/mL (≈ 903 µM)
- MIC [3]: 62.5 µg/mL (≈ 226 µM)
- MIC [4]: 31.2 µg/mL (≈ 113 µM)
- MIC [11]: 125 µg/mL (≈ 452 µM)
- MIC ([5]; ATCC 25923, 24 h): 62.5 µg/mL (≈ 226 µM)
- MIC [6]: 125 µg/mL (≈ 452 µM)
- MIC ([8]; ATCC 6633, 24 h): 250 µg/mL (≈ 903 µM)
- MIC [12]: 125 µg/mL (≈ 452 µM)
- MIC [13]: 125 µg/mL (≈ 452 µM)
- MIC [9]: 125 µg/mL (≈ 452 µM)

Molecule: CCc1ccc(C(=O)Nc2cc([N+](=O)[O-])ccc2O)cc1
- MIC [10]: 125 µg/mL (≈ 437 µM)
- MIC [1]: 250 µg/mL (≈ 873 µM)
- MIC [2]: 125 µg/mL (≈ 437 µM)
- MIC [3]: 31.2 µg/mL (≈ 109 µM)
- MIC [4]: 7.8 µg/mL (≈ 27.2 µM)
- MIC [11]: 62.5 µg/mL (≈ 218 µM)
- MIC ([5]; ATCC 25923, 24 h): 7.8 µg/mL (≈ 27.2 µM)
- MIC [6]: 250 µg/mL (≈ 873 µM)
- MIC ([8]; ATCC 6633, 24 h): 3.9 µg/mL (≈ 13.6 µM)
- MIC [12]: 62.5 µg/mL (≈ 218 µM)
- MIC [13]: 125 µg/mL (≈ 437 µM)
- MIC [9]: 250 µg/mL (≈ 873 µM)
